From ChEMBL document CHEMBL1138087, “Synthesis and evaluation of N-aryl pyrrolidinones as novel anti-HIV-1 agents. Part 1” (Bioorg Med Chem Lett, 2006)

What was measured:
[1] = system: Human immunodeficiency virus 1; assay: Selectivity for wild type HIV1 virus over HIV1 K103N mutant; format: functional
[2] = system: Human immunodeficiency virus 1; assay: Selectivity for wild type HIV1 virus over HIV1 Y181C mutant; format: functional
[3] = system: Human immunodeficiency virus 1; assay: Selectivity for wild type HIV1 virus over HIV1 L100I mutant; format: functional
[4] = system: Human immunodeficiency virus 1; assay: Selectivity for wild type HIV1 virus over HIV1 K103N/L100I mutant; format: functional
[5] = system: Human immunodeficiency virus 1; assay: Antiviral activity against wild type HIV1 virus; format: functional, organism-based
Procedure, shortened: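 HEK 293T cells grown in DMEM with 10% FBS and Pen/Strep/Glutamine. Seeded at 700 cells/well, cultured 24 h at 37 °C under 5% CO₂. Serially diluted compound in DMSO added, then 1 h at 37 °C. HIV reporter virus added at MOI about 1.0, cells cultured a further 48 h at 37 °C. Luciferase read-out with Bright-Glo reagent.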

HEK293 = assay: Cytotoxicity against HEK293T cells; format: functional; conditions: Homo sapiens
Procedure, shortened: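 293T cells seeded at 700 cells/well and cultured 24 h at 37 °C under 5% CO₂. Serially diluted compound in DMSO added to uninfected cells, then a further 48 h at 37 °C. Viability read by fluorescence after Alamar Blue (diluted 1:1 in DMEM) and 4 h at room temperature.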

[6] = system: Human immunodeficiency virus 1; assay: Antiviral activity against HIV1 K103N mutant; format: functional, organism-based
Procedure, shortened: (§1)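 HEK 293T cells grown in DMEM with 10% FBS and Pen/Strep/Glutamine. Cells seeded at 700 cells/well and cultured 24 h at 37 °C under 5% CO₂. Compounds serially diluted in DMSO were added and incubated 1 h at 37 °C. Cells were then infected with HIV reporter virus at MOI ~1.0 and cultured a further 48 h at 37 °C. Read-out was luciferase activity (Bright-Glo).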

[7] = system: Human immunodeficiency virus 1; assay: Antiviral activity against HIV1 Y181C mutant; format: functional, organism-based; procedure, shortened: as §1
[8] = system: Human immunodeficiency virus 1; assay: Antiviral activity against HIV1 L100I mutant; format: functional, organism-based; procedure, shortened: as §1
[9] = system: Human immunodeficiency virus 1; assay: Antiviral activity against HIV1 K103N/L100I mutant; format: functional, organism-based; procedure, shortened: as §1
[10] = molecular target: Human immunodeficiency virus type 1 reverse transcriptase (Human immunodeficiency virus 1, UniProt Q72547); assay: Inhibition of HIV1 reverse transcriptase

IC50 [10] [nM] | Compound | Selectivity ratio [1] | Selectivity ratio [2] | Selectivity ratio [3] | Selectivity ratio [4] | EC50 [5] [nM] | CC50 (HEK293) [nM] | EC50 [6] [nM] | EC50 [7] [nM] | EC50 [8] [nM] | EC50 [9] [nM]
– | COc1ccc([C@H]2CC(=O)N(c3cccc(NS(=O)(=O)c4cccc(F)c4)c3)C2)cc1OC1CCCC1 | 6 | 16 | 0.46 | 0.6 | 43 | > 10000 | 261 | 684 | 20 | 26
– | COc1ccc([C@H]2CC(=O)N(c3cccc(NS(=O)(=O)c4ccccc4C)c3)C2)cc1OC1CCCC1 | 4.9 | 10 | 0.42 | 0.7 | 24 | > 10000 | 117 | 246 | 10 | 17
– | COc1ccc([C@H]2CC(=O)N(c3cccc(NS(=O)(=O)c4ccccc4Br)c3)C2)cc1OC1CCCC1 | 6.9 | 19 | 0.38 | 0.52 | 42 | > 10000 | 292 | 794 | 16 | 22
– | COc1ccc([C@H]2CC(=O)N(c3cccc(NS(=O)(=O)c4ccccc4Cl)c3)C2)cc1OC1CCCC1 | 4 | 13 | 0.45 | 0.67 | 42 | > 10000 | 170 | 557 | 19 | 28
– | COc1ccc([C@H]2CC(=O)N(c3cccc(NS(=O)(=O)c4cccc(Cl)c4)c3)C2)cc1OC1CCCC1 | 27 | 93 | 1.6 | 2.2 | 25 | > 10000 | 689 | 2320 | 40 | 56
– | COc1cccc(S(=O)(=O)Nc2cccc(N3C[C@@H](c4ccc(OC)c(OC5CCCC5)c4)CC3=O)c2)c1 | 26 | 40 | 1.3 | 3 | 25 | > 10000 | 656 | 990 | 33 | 76
– | COc1ccc([C@H]2CC(=O)N(c3cccc(NS(=O)(=O)c4c(F)cccc4F)c3)C2)cc1OC1CCCC1 | 9.4 | 27 | 1.4 | 1 | 48 | > 10000 | 451 | 1300 | 68 | 52
– | COc1ccc([C@H]2CC(=O)N(c3cccc(NS(=O)(=O)c4ccccc4F)c3)C2)cc1OC1CCCC1 | 4.2 | 21 | 0.53 | 0.64 | 64 | > 10000 | 269 | 1500 | 34 | 41
– | COc1ccc([C@H]2CC(=O)N(c3cccc(NS(=O)(=O)c4cccc(Br)c4)c3)C2)cc1OC1CCCC1 | 13 | 32 | 0.74 | 1.1 | 71 | > 10000 | 923 | 2260 | 53 | 83
2000 | COc1ccc([C@H]2CC(=O)N(c3cccc(N)c3)C2)cc1OC1CCCC1 | – | – | – | – | 125 | > 10000 | – | – | – | –
– | COc1ccc([C@H]2CC(=O)N(c3cccc(NS(=O)(=O)c4cccc(Cl)c4C)c3)C2)cc1OC1CCCC1 | 8.1 | 19 | 0.4 | 0.5 | 20 | > 10000 | 162 | 389 | 8 | 10
– | Cc1ccnc2c1NC(=O)c1cccnc1N2C1CC1 [NEVIRAPINE] | 101 | > 200 | 3.2 | 88 | 50 | > 10000 | 5050 | > 10000 | 164 | 4390
